In ChEMBL document CHEMBL1147849, “Synthesis and recognition of novel isonucleoside triphosphates by DNA polymerases” (Bioorg Med Chem, 2007):
Activity calls are given as the source filed them. The rule behind the calls is not given here.

Tests used:
[1] = Ratio of Vmax to Km for 9 Nm DNA polymerase
How it was run: (§1)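 Kinetics with 9°N DNA polymerase at 0.01 U/µL in the supplier's buffer. Primer was annealed to template 2 (T at the target site), 2 µM primer–template complex, with varying concentrations of dATP or the isonucleoside triphosphate.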

[2] = Activity of 9 Nm DNA polymerase enzyme; how it was run: as §1
[3] = test system: Thermus aquaticus; assay: Inhibition of Thermus acquaticus DNA polymerase-mediated DNA synthesis assessed as DNA chain termination
How it was run: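 Taq polymerase primer extension: 25-mer template (A, T, G or C at the first target site) and 5′-FITC 17-mer primer, 20 pmol each. Buffer was 50 mM KCl, 10 mM Tris–HCl pH 9.0, 1.5 mM MgCl₂, 0.1% Triton X-100. Triphosphate or dNTPs 1 nmol each, 2 U enzyme, 50 °C for 1.5 h. Read-out by denaturing polyacrylamide gel electrophoresis.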

[4] = Inhibition of 9 Nm DNA polymerase-mediated DNA synthesis assessed as DNA chain termination
How it was run: (§2)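 25-mer template (four variants, each with A, T, G or C at the first target site) annealed to a 5′-FITC 17-mer primer, 20 pmol each. Annealing was done by cooling quickly from 90 to 0 °C in buffer: 10 mM KCl, 10 mM (NH₄)₂SO₄, 20 mM Tris–HCl pH 8.8, 2 mM MgSO₄, 0.1% Triton X-100. Reactions held triphosphate or dNTPs (1 nmol each) and 2 U polymerase, 50 °C, 1.5 h. Products were resolved by denaturing PAGE.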

[5] = Inhibition of Therminator DNA polymerase-mediated DNA synthesis assessed as DNA chain termination; how it was run: as §2
[6] = Inhibition of Vent(exo-) DNA polymerase-mediated DNA synthesis assessed as DNA chain termination; how it was run: as §2
[7] = Inhibition of Deep Vent(exo-) DNA polymerase-mediated DNA synthesis assessed as DNA chain termination; how it was run: as §2

| Structure (SMILES) | Activity [3] | Activity [4] | also measured |
| --- | --- | --- | --- |
| Nc1ncnc2c1ncn2[C@H]1C[C@H](O)[C@@H](COP(=O)(O)OP(=O)(O)OP(=O)(O)O)O1 | – | – | Vmax/Km [1]: 8.63e+06 M⁻¹; Km [2]: 0.78 µM; Vmax [2]: 6.73 %/min |
| Nc1nc2c(ncn2[C@H]2CO[C@@H](CCOP(=O)(O)OP(=O)(O)OP(=O)(O)O)[C@@H]2O)c(=O)[nH]1 | Active | Active | – |
| Cc1cn([C@H]2CO[C@@H](CCOP(=O)(O)OP(=O)(O)OP(=O)(O)O)[C@@H]2O)c(=O)[nH]c1=O | Active | Active | – |
| Nc1ccn([C@H]2CO[C@@H](CCOP(=O)(O)OP(=O)(O)OP(=O)(O)O)[C@@H]2O)c(=O)n1 | Active | Active | – |
| Nc1ncnc2c1ncn2[C@@H]1CO[C@H](COP(=O)(O)OP(=O)(O)OP(=O)(O)O)[C@H]1O | Active | inactive | Activity [5]: inactive; Activity [6]: inactive; Activity [7]: Active |
| C=CCOC[C@@H]1O[C@@H](COP(=O)(O)OP(=O)(O)OP(=O)(O)O)[C@H](O)[C@H]1n1cc(C)c(=O)[nH]c1=O | Active | Active | – |
